Measured values pooled from the literature.
Target: Serine/threonine-protein kinase SBK1 (SBK1, Homo sapiens, UniProt Q52WX2)

The remaining binding of `CCOC(=O)c1cc2cc(-c3cc(C(=O)NCc4ccc(C(=O)O)cc4)nn3C)ccc2[nH]1` is reported as 90% (cell-free assay; competition with immobilised ligand; 0.1 µM).
The remaining binding of `CN(C)c1nccc(-c2cnn3ncccc23)n1` is reported as 100% (binding; 1 µM).
The remaining binding of `CCN1CCN(Cc2ccc(C(=O)Nc3ccc(C)c(Oc4ccc5c(c4)CC(=O)N5)c3)cc2C(F)(F)F)CC1` is reported as 76% (binding; competition with immobilised ligand; 1 µM).
With `C[C@H]1CCN(c2nccc(-c3cnn4ncccc34)n2)C1` the remaining binding was 78% (binding; 1 µM).
For `C[C@@H](c1ccc(-n2cnc3c(N)ncnc32)cc1)N1CCc2nn(C)c(Cc3ccccc3)c2C1=O`, the remaining binding was 69% (binding; competition with immobilised ligand; 0.1 µM).
`Cc1cc(-n2nc(Cc3cc(F)cc(C(F)(F)F)c3)nc2C)ccc1C(N)=O` has a remaining binding of 98% (cell-free assay; competition with immobilised ligand; 1 µM).
For `N[C@H]1CCN(c2nccc(-c3cnn4ncccc34)n2)C1`, the remaining binding was 83% (binding; 1 µM).
The remaining binding of `C=CC(=O)N1CCC(C(=O)NCC(=O)N2CCN(c3nc(-c4cnc(N)nc4C(F)F)nc(N4CCOCC4)n3)CC2)CC1` is reported as 100% (binding; competition with immobilised ligand; 1 µM).
`COc1ccnn2ncc(-c3ccnc(N(C)C)n3)c12` has a remaining binding of 100% (binding; 1 µM).
`CCC(=O)N[C@H]1CC[C@@H](C(=O)N(C)c2ccc(-c3nc4ccccc4o3)cc2)C1` has a remaining binding of 94% (cell-free assay; competition with immobilised ligand; 1 µM).
`O=C(c1ccc(Nc2ncc(Cl)c(-c3ccc(Cl)s3)n2)cc1)N1CCC(N2CCCC2)CC1` has a remaining binding of 48% (binding; competition with immobilised ligand; 1 µM).
For `Cc1cnn2ncc(-c3ccnc(N(C)C)n3)c2c1`, the remaining binding was 83% (binding; 1 µM).
For `O=C(c1ccc(Nc2ncc(Cl)c(-c3cc4ccccc4s3)n2)cc1)N1CCC(N2CCCC2)CC1`, the remaining binding was 52% (binding; competition with immobilised ligand; 1 µM).
The remaining binding of `COc1cnc(Nc2cccc(S(N)(=O)=O)c2)nc1N1CCN(c2ccccc2)CC1` is reported as 96% (binding; competition with immobilised ligand; 1 µM).
`CCCCN(CCCC)C(=O)CN1C[C@H](c2cc(OC)c3c(c2)OCO3)[C@@H](C(=O)O)[C@@H]1CC(C)(C)CCC` gave a remaining binding of 76.5% (cell-free assay; competition with immobilised ligand; 1 µM).
`CN(c1nccc(-c2cnn3ncccc23)n1)C1CC1` has a remaining binding of 100% (binding; 1 µM).
With `CO[C@@H](C)c1c(Nc2ccc([C@H](N(C)C(=O)C3CCS(=O)(=O)CC3)C(F)(F)F)cc2)cnc2cc(Cl)nn12` the remaining binding was 100% (cell-free assay; competition with immobilised ligand; 1 µM).
For `CN(C)c1ncc(F)c(-c2cnn3ncccc23)n1`, the remaining binding was 66% (binding; 1 µM).
`Cc1cc(NC(=O)c2cccc(S(F)(F)(F)(F)F)c2)cc(-n2ccn3nc(-c4cccnc4)cc23)c1` gave a remaining binding of 100% (cell-free assay; competition with immobilised ligand; 1 µM).
The remaining binding of `O=C(Nc1c[nH]nc1C(=O)NC1CCNCC1)c1cc(F)cc(F)c1` is reported as 100% (binding; competition with immobilised ligand; 1 µM).
`CN(C)CC#Cc1ccc(OCCCc2sc(N3CCc4cccc(C(=O)Nc5nc6ccccc6s5)c4C3)nc2C(=O)O)c(F)c1` has a remaining binding of 100% (cell-free assay; competition with immobilised ligand; 1 µM).
`O=C(NCCCN1CCOCC1)c1ccc(Nc2ncc(Cl)c(-c3ccc(Cl)s3)n2)cc1` gave a remaining binding of 52% (binding; competition with immobilised ligand; 1 µM).
